Calls of active or inactive are those of the source. Unless noted, the calls are words filed in the database; no cut-off is given here.
Assays:
U-937 [1] = test: Induction of apoptosis in human U937 cells at 25 uM after 30 hrs; assay type: functional
Procedure, shortened: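 Apoptosis read as caspase 3 activation by FACS, in U937 cells (RPMI, 10% fetal calf serum, 200000 cells/mL) exposed to 25 µM for 30 h.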

[2] = biological target: Protein arginine N-methyltransferase 1 (Homo sapiens) (UniProt Q99873); test: Inhibition of human recombinant PRMT1 assessed as nuclear ribonucleoprotein Npl3p methylation at 100 uM
Sequence of Protein arginine N-methyltransferase 1 (Homo sapiens) (Q99873 whole entry, looked up): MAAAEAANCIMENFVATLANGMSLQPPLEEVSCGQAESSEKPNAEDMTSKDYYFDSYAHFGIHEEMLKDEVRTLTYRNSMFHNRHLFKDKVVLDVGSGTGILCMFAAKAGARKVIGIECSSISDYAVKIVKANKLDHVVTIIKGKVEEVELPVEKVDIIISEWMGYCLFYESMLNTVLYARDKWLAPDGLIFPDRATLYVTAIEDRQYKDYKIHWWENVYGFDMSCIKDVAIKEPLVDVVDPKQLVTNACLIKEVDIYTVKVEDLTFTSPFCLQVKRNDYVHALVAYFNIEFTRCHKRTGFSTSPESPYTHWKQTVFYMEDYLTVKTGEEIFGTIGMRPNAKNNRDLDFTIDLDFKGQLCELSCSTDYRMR
Procedure, shortened: (§1)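 Recombinant enzymes (0.2 µg) with substrate (0.5 µg: Npl3p for PRMT1, PABP1 for CARM1, histone H3 for SET7), 0.5 µM [3H]AdoMet and 100 µM compound in PBS pH 7.4 with 3.3% v/v DMSO, 90 min at 30 °C. Products separated by 10% SDS-PAGE, transferred to PVDF, detected by fluorography on film overnight.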

U-937 [3] = test: Inhibition of histone H4R3 methylation in human U937 cells at 50 uM after 24 hrs; assay type: functional, cell-based
Procedure, shortened: (§2)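 U937 cells treated at 50 µM for 24 h. Histones extracted with Triton buffer, then 0.2 M HCl overnight at 4 °C. 3–10 µg run on 15% SDS-PAGE and immunoblotted with anti-monomethyl-H3K4, monomethyl-H4R3 or dimethyl-H3R17 (1:500, overnight 4 °C), ECL detection. Loading controls: total H4 (H3K4), Ponceau Red (Arg marks).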

U-937 [4] = test: Inhibition of human p300/CBP in U937 cells at 50 uM assessed as histone H3 acetylation; assay type: cell-based
Procedure, shortened: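 Source was U937 nuclear extract (10 µg per assay) as p300/CBP HAT, with histone H3 substrate and compound at 50 µM or DMSO control for 90 min. Acetyl-H3 detected by indirect ELISA, quantified against acetylated H3 peptide standard curves, […].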

[5] = biological target: T1, Histone-lysine N-methyltransferase SETD7 (Homo sapiens) (UniProt Q8WTS6); test: Inhibition of human recombinant SET7 assessed as histone H3 protein methylation at 100 uM; procedure, shortened: as §1
T1 sequence (whole entry): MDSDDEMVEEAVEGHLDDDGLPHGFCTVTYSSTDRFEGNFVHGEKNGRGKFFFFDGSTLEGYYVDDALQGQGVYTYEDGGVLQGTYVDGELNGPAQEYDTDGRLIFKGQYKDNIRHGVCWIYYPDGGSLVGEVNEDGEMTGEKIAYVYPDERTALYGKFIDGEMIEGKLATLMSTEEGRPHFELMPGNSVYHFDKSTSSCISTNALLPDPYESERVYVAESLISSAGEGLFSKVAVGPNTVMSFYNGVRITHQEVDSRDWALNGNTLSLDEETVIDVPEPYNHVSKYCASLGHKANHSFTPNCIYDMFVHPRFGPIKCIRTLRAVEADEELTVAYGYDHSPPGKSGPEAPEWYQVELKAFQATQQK

RmtA = RmtA (Emericella nidulans, UniProt Q5VLE3); test: Inhibition of Aspergillus nidulans RmtA
Sequence of RmtA (Q5VLE3 whole entry, the tested form may be a part): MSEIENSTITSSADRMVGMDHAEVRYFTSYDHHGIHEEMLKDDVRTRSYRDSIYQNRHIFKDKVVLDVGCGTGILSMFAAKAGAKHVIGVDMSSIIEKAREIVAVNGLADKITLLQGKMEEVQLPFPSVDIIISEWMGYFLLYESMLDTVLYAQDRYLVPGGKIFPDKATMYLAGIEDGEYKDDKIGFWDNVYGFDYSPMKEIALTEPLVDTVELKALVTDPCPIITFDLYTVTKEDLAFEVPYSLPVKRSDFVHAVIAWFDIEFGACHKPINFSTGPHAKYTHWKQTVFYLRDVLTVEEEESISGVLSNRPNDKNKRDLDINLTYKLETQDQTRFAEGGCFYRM
Procedure, shortened: (§3)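 Enzyme was GST-RmtA fusion expressed in E. coli BL21 and glutathione-affinity purified (500 ng), preincubated with compound for 15 min at room temperature. Then 20 µg chicken erythrocyte core histones and 0.55 µCi [3H]AdoMet were added, 30 min at 30 °C. Stopped with 25% TCA, filtered, counted by liquid scintillation.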

U-937 [6] = test: Inhibition of histone H3R17 methylation in human U937 cells at 50 uM after 24 hrs; assay type: functional, cell-based; procedure, shortened: as §2
U-937 [7] = test: Induction of granulocytic differentiation in human U937 cells assessed as CD11c expression at 5 uM after 30 hrs; assay type: functional
Procedure, shortened: (§4)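 U937 cells treated for 30 h, then stained with PE-conjugated CD11c (PE mouse IgG1 as control) for 30 min at 4 °C in the dark and resuspended in PBS with PI (0.25 µg/mL). Read-out is percent CD11c-positive/PI-negative cells, with dead PI-positive cells excluded. Coloured compounds limited the top dose to 5 µM or lower.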

[8] = biological target: T2, NAD-dependent protein deacetylase sirtuin-1 (Homo sapiens) (UniProt Q96EB6); test: Inhibition of human SIRT1 at 25 uM
T2 sequence (whole entry): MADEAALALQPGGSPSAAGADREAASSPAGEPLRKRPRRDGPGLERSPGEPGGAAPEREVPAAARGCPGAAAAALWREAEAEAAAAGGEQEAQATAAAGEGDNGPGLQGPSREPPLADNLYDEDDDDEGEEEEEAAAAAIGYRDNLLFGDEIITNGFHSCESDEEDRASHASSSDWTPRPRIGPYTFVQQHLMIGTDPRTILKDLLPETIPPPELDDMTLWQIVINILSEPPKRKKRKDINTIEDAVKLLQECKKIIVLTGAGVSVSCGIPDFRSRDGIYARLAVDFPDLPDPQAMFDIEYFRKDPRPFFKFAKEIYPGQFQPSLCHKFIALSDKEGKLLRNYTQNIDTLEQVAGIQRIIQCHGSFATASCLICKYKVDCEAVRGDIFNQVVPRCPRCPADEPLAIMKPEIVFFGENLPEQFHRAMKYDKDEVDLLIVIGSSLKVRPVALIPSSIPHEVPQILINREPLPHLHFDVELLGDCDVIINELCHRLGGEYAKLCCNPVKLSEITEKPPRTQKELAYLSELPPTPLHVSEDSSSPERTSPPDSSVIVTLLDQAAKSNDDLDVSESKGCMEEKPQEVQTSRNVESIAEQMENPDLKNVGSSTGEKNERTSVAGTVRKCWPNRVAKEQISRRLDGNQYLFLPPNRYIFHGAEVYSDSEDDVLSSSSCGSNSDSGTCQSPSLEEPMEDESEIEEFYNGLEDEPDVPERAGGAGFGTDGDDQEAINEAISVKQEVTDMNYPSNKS
Procedure, shortened: (§5)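 Fluorescent two-stage assay. SIRT1 (1 U/well) or SIRT2 (5 U/well) with Fluor de Lys-SIRT1/2 substrate, NAD+ and compound at 25 µM, 37 °C for 2 h. Developer II containing nicotinamide then stopped the reaction and generated signal, read at ex 360/em 460 nm.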

[9] = biological target: T3, NAD-dependent protein deacetylase sirtuin-2 (Homo sapiens) (UniProt Q8IXJ6); test: Inhibition of human SIRT2 at 25 uM; procedure, shortened: as §5
T3 sequence (whole entry): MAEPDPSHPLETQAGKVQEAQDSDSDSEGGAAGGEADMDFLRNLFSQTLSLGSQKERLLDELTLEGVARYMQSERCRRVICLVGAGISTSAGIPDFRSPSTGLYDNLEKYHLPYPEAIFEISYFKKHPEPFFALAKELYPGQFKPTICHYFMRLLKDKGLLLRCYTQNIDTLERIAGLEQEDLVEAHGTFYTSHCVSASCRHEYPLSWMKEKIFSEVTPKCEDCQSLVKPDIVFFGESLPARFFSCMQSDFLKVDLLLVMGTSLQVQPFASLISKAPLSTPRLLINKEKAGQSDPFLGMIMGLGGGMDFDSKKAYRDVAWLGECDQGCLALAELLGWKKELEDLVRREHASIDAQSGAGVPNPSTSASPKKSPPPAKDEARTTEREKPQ

[10] = biological target: Protein arginine N-methyltransferase 1 (Homo sapiens) (UniProt Q99873); test: Inhibition of human recombinant PRMT1 assessed as histone H4 methylation at 50 uM
U-937 [11] = test: Cell cycle arrest in human U937 cells assessed as accumulation at G2 phase at 25 uM after 30 hrs; assay type: functional, cell-based
Procedure, shortened: (§6)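 U937 cells in RPMI with 10% fetal calf serum, HEPES and glutamine, kept at 200000 cells/mL; treated at 25 µM for 30 h, then the distribution across cell cycle phases was analysed.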

U-937 [12] = test: Inhibition of histone H3K4 methylation in human U937 cells at 50 uM after 24 hrs; assay type: functional, cell-based; procedure, shortened: as §2
[13] = biological target: T4, Histone-arginine methyltransferase CARM1 (Homo sapiens) (UniProt Q86X55); test: Inhibition of human recombinant CARM1 assessed as poly(A) binding protein 1 methylation at 100 uM; procedure, shortened: as §1
T4 sequence (whole entry): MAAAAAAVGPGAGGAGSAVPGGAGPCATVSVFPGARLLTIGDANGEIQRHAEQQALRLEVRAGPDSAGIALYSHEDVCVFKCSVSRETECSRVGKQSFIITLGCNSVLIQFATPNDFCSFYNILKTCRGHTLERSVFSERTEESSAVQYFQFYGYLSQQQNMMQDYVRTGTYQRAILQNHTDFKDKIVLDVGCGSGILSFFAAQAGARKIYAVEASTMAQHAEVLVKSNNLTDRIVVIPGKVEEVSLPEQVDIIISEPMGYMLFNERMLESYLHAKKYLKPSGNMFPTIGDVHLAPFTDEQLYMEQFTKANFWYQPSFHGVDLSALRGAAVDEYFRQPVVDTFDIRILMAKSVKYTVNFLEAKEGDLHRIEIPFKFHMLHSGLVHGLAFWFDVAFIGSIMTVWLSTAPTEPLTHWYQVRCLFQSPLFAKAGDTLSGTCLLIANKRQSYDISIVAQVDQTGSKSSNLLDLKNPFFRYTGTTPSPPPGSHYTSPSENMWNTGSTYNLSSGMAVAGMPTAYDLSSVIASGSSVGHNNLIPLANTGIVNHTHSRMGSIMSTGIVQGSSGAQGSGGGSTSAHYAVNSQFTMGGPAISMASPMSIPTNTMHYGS

[14] = biological target: RmtA (Emericella nidulans) (UniProt Q5VLE3); test: Inhibition of Aspergillus nidulans RmtA at 89.4 uM
Sequence of RmtA (Emericella nidulans) (Q5VLE3 as listed by the source): as the sequence (Q5VLE3 whole entry, the tested form may be a part) above

[15] = biological target: RmtA (Emericella nidulans) (UniProt Q5VLE3); test: Inhibition of Aspergillus nidulans RmtA at 84.6 uM; procedure, shortened: as §3
[16] = biological target: RmtA (Emericella nidulans) (UniProt Q5VLE3); test: Inhibition of Aspergillus nidulans RmtA at 77 uM
U-937 [17] = test: Cell cycle arrest in human U937 cells assessed as accumulation at S/G2 phase at 25 uM after 30 hrs; assay type: functional, cell-based; procedure, shortened: as §6
[18] = biological target: RmtA (Emericella nidulans) (UniProt Q5VLE3); test: Inhibition of Aspergillus nidulans RmtA at 88.5 uM; procedure, shortened: as §3
[19] = biological target: RmtA (Emericella nidulans) (UniProt Q5VLE3); test: Inhibition of Aspergillus nidulans RmtA at 90 uM
[20] = biological target: RmtA (Emericella nidulans) (UniProt Q5VLE3); test: Inhibition of Aspergillus nidulans RmtA at 91.8 uM; procedure, shortened: as §3
U-937 [21] = test: Induction of granulocytic differentiation in human U937 cells assessed as CD11c expression at 1 uM after 30 hrs; assay type: functional; procedure, shortened: as §4
U-937 [22] = test: Induction of cell cycle arrest in human U937 cells at 25 uM after 30 hrs; assay type: functional, cell-based; procedure, shortened: as §6
[23] = biological target: RmtA (Emericella nidulans) (UniProt Q5VLE3); test: Inhibition of Aspergillus nidulans RmtA at 70.4 uM; procedure, shortened: as §3
U-937 [24] = test: Induction of granulocytic differentiation in human U937 cells assessed as CD11c expression at 0.5 uM after 30 hrs; assay type: functional; procedure, shortened: as §4

Compound | Activity (U-937 [1]) [%] | Activity [2] | Activity (U-937 [3]) | inhibition (U-937 [4]) [%] | Activity [5] | IC50 (RmtA) [µM] | Activity (U-937 [6]) | inhibition [8] [%] | inhibition [9] [%] | inhibition [10] [%] | Activity (U-937 [12]) | Activity [13] | other results
CN1C/C(=C\c2cc(Br)c(O)c(Br)c2)C(=O)/C(=C/c2cc(Br)c(O)c(Br)c2)C1 | 1 | Active | Active | 87 | Active | 39 | Active | 63 | 64 | 73 | Active | Active | Activity (U-937 [7]): 53.2%; Activity (U-937 [11]): Active
O=C1/C(=C/c2ccc(O)c(Br)c2)CCCC/C1=C\c1ccc(O)c(Br)c1 |  | inactive | Active |  | inactive |  | Active |  |  |  | Active | Active | inhibition [14]: 0%
CN1C2CCC1/C(=C\c1ccc(O)c(Br)c1)C(=O)/C2=C/c1ccc(O)c(Br)c1 |  |  | Active |  |  |  | Active |  |  |  | Active |  | inhibition [15]: 0%
O=C1/C(=C/c2ccc(O)c(Br)c2)CN(Cc2ccccc2)C/C1=C\c1ccc(O)c(Br)c1 |  | inactive | Active |  | inactive |  | Active |  |  |  | Active | Active | inhibition [16]: 0%
O=C1/C(=C/c2cc(Br)c(O)c(Br)c2)CSC/C1=C\c1cc(Br)c(O)c(Br)c1 | 40.7 | Active | Active | 69 | Active | 45 | Active | 54 | 59 | 73 | Active | Active | Activity (U-937 [17]): Active; Activity (U-937 [7]): 9.1%
O=C1/C(=C/c2ccc(O)c(Br)c2)CSC/C1=C\c1ccc(O)c(Br)c1 |  | inactive | Active |  | inactive |  | Active |  |  |  | Active | Active | inhibition [18]: 0%
O=C(c1cc(Br)c(O)c(Br)c1)c1cc(Br)c(O)c(Br)c1 |  |  | Active |  |  |  | Active |  |  |  | Active |  | inhibition [19]: 0%
CC(C)(C(=O)/C=C/c1ccc(O)c(Br)c1)C(=O)/C=C/c1ccc(O)c(Br)c1 |  |  | Active |  |  |  | Active |  |  |  |  |  | inhibition [20]: 0%
O=C1OC2(c3ccccc31)c1cc(Br)c(O)c(Br)c1Oc1c2cc(Br)c(O)c1Br [EOSIN] | 0.5 | Active | Active | 20 | Active | 18 | Active | 33 | 31 | 96 |  | Active | Activity (U-937 [21]): 5.7%; Activity (U-937 [22]): inactive
O=C(Nc1cc(Br)c(O)c(Br)c1)c1ccc(C(=O)Nc2cc(Br)c(O)c(Br)c2)cc1 |  |  | Active |  |  |  | Active |  |  |  |  |  | inhibition [23]: 0%
O=C(/C=C/c1cc(Br)c(O)c(Br)c1)/C=C/c1cc(Br)c(O)c(Br)c1 | 1.1 |  | Active | 100 | Active | 69 | Active | 61 | 100 | 76 | Active | Active | Activity (U-937 [24]): 77%; Activity (U-937 [7]): 95.2%; Activity (U-937 [11]): Active
